This note sets out measurements from ChEMBL document CHEMBL1154201, “2-Aminobenzimidazoles as potent Aurora kinase inhibitors” (Bioorg Med Chem Lett, 2009).

In brackets after ≈: the same amount, converted by molar mass. Activity calls are given as the source filed them.

Data set [1] can be described thus: Aqueous solubility at pH 4. The class given is physicochemical. In short, it runs like this:
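Kinetic solubility at pH 4.0, reported as a range from low to high solubility; values of 1000 µM or higher are reported as >1000 µM.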

Data set [2] has as its system HCT-116. Briefly: Cell cycle arrest in human HCT116 cells assessed as accumulation of 4N DNA by FACS analysis. The class given is functional, cell-based. In short, it runs like this: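 HCT116 cells exposed to 16, 63, 250 and 1000 nM of compound, then cell-cycle profile read by FACS. EC50 is reported as the concentration range at which ≥50% of cells have 4 N or higher DNA content.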
For orientation: In flow cytometry, cells or beads pass a laser one at a time.

The subject of data set [3] is HCT-116. The data set can be described thus: Cell cycle arrest in human HCT116 cells assessed as accumulation of cells at G2 phase. It is filed as functional, cell-based.
In a further data set the target is Aurora kinase B (Homo sapiens, UniProt Q96GD4). The data set can be described thus: Inhibition of Aurora B after 60 mins.
Aurora kinase B, sequence (Q96GD4 whole entry): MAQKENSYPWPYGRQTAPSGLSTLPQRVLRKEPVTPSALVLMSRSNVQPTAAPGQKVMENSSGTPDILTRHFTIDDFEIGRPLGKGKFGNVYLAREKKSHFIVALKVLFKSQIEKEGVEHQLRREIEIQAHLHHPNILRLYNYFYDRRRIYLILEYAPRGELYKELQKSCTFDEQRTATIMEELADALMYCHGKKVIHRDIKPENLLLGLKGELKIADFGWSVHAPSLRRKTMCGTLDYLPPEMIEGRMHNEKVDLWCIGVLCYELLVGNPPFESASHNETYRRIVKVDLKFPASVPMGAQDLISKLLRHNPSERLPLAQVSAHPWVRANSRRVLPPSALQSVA
The nature of data set [4]: Clearance in mouse at 5 mg/kg, iv. The class given is ADME, organism-based. Also noted: dose 5 mg/kg, route intravenous. As to conditions: in vivo.
For another data set, the target named is T1, Aurora kinase A (Homo sapiens, UniProt O14965).
T1 sequence (O14965 whole entry): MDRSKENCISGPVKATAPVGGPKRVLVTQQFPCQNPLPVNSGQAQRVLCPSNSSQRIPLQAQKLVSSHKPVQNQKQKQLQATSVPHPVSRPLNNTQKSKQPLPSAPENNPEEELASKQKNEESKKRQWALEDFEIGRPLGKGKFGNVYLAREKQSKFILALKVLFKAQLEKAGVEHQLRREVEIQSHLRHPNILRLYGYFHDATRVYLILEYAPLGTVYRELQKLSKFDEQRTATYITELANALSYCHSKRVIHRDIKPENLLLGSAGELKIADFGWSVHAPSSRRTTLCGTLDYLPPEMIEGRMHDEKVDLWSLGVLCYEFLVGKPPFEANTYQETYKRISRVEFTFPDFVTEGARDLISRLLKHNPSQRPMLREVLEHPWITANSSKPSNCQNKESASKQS
The data set can be described thus: Inhibition of Aurora A after 60 mins.

Data set [5] can be described thus: Half life in mouse at 5 mg/kg, iv. It is filed as ADME, organism-based. Also noted: dose 5 mg/kg, route intravenous. The settings on record: in vivo.
For data set [6], the system named is HCT-116. The data set can be described thus: Antiproliferative activity against human HCT116 cells by BrdU incorporation assay. The class given is functional, cell-based. In a few lines:
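HCT116 proliferation measured as BrdU incorporation; EC50 reported.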
(Incorporation of labelled thymidine or its analogues reports DNA synthesis.)

What is called solubility is the dissolved amount per volume that the medium holds. Lower therefore signals a poorly soluble substance. The term EC50 denotes the concentration at which the effect is half-maximal. As usually defined, the IC50 is the concentration that gives 50% inhibition. The term clearance denotes a measure of how efficiently the substance is removed, as volume per time. Low readings indicate a low capacity for elimination, high ones a high capacity for elimination. The term half-life denotes the time needed for the level to fall by half in the phase considered. With `FC(F)(F)c1ccc2[nH]c(Nc3ccc(CCNc4ncnc5ccsc45)cc3)nc2c1`, in data set [1], the concentration in solution (solubility) came to 750 µM (≈ 341 µg/mL). Besides, the EC50 came out at 16 nM with HCT-116 [2] and 5 nM in the data set on HCT-116 [6]. Further, the outcome in the data set on HCT-116 [3] was Active. Also, the IC50 against Aurora kinase B came to 6 nM; against Aurora kinase A it was 40 nM. The compound further showed a clearance in data set [4] of 85 mL/min/kg. For the same compound, in data set [5], the half-life was 0.61 h.

On to `c1cc2nc(Nc3ccc(CCNc4ncnc5ccsc45)cc3)[nH]c2cn1`, for which the solubility in data set [1] was > 1000 µM. This compound also returned a half-inhibitory concentration (IC50) at Aurora kinase B of 140 nM.

At Aurora kinase B, `c1cc(CNc2ncnc3ccsc23)cc(Nc2nc3ccccc3[nH]2)c1` yielded an IC50 of 580 nM. This compound returned an EC50 in the data set on HCT-116 [6] of 8500 nM.

Regarding `c1ccc2[nH]c(Nc3ncc(CCNc4ncnc5ccsc45)s3)nc2c1`, the solubility in data set [1] was found to be 400 µM (≈ 157 µg/mL). Further, the figures for the IC50 against Aurora kinase B and on Aurora kinase A were 420 nM and 1400 nM, respectively.

`c1ccc2oc(Nc3ccc(CCNc4ncnc5ccsc45)cc3)nc2c1` yielded a solubility in data set [1] of 200 µM (≈ 77.5 µg/mL). At Aurora kinase B, it took 120 nM to reach half-maximal inhibition (IC50). Moreover, it took 400 nM to reach a half-maximal effect with HCT-116 [6] (EC50).

For `c1ccc2sc(Nc3ccc(CCNc4ncnc5ccsc45)cc3)nc2c1`, the solubility in data set [1] worked out at 100 µM (≈ 40.4 µg/mL). Also, the IC50 at Aurora kinase B was determined as 2500 nM.

Take `c1ccc2[nH]c(Nc3ccc(CCNc4ncnc5ccsc45)cc3)nc2c1`: the solubility in data set [1] was > 1000 µM. In addition, the concentration for half-maximal inhibition (IC50) is 10 nM against Aurora kinase B and 28 nM against Aurora kinase A. The same compound had an EC50 in the data set on HCT-116 [6] of 41 nM.

As for `Fc1cc(CCNc2ncnc3ccsc23)ccc1Nc1nc2cc(C(F)(F)F)ccc2[nH]1`, the solubility in data set [1] was found to be 750 µM (≈ 354 µg/mL). Further, the figures for the EC50 in the data set with HCT-116 [2] and in the data set on HCT-116 [6] were 63 nM and 80 nM, respectively. The values for the IC50 at Aurora kinase B and against Aurora kinase A were 21 nM and 64 nM, respectively.

As for `c1ccc(-c2c[nH]c(Nc3ccc(CCNc4ncnc5ccsc45)cc3)n2)cc1`, the solubility in data set [1] is > 1000 µM. The IC50 against Aurora kinase B was > 10000 nM.

As to `c1ccc2[nH]c(Nc3ccc(CNc4ncnc5ccsc45)cc3)nc2c1`, the IC50 at Aurora kinase B is > 10000 nM.

`Clc1cnc2nc(Nc3ccc(CCNc4ncnc5ccsc45)cc3)[nH]c2c1`: the concentration in solution in data set [1] (solubility) was 100 µM (≈ 42.2 µg/mL). Besides, the EC50 was 16 nM in the data set with HCT-116 [2] and 17 nM in the data set with HCT-116 [6]. In addition, the IC50 came to 10 nM against Aurora kinase B and 20 nM against Aurora kinase A.

Take `O=C(Nc1cccc(C(F)(F)F)c1)Nc1ncc(CCNc2ncnc3ccsc23)s1`: in data set [1], the concentration in solution (solubility) was 50 µM (≈ 23.2 µg/mL). The EC50 with HCT-116 [2] is < 16 nM.

Turning to `c1cnc2nc(Nc3ccc(CCNc4ncnc5ccsc45)cc3)[nH]c2c1`, the solubility in data set [1] was > 1000 µM. Moreover, on Aurora kinase B, the IC50 turned out to be 83 nM. The compound also yielded an EC50 in the data set on HCT-116 [6] of 270 nM.

For the compound `FC(F)(F)c1cnc2nc(Nc3ccc(CCNc4ncnc5ccsc45)cc3)[nH]c2c1`, in data set [1], the concentration in solution (solubility) came to 100 µM (≈ 45.5 µg/mL). Further, the values for the EC50 in the data set with HCT-116 [2] and in the data set on HCT-116 [6] were < 16 nM and < 1 nM, respectively. Also, the IC50 was 5 nM against Aurora kinase B and 17 nM at Aurora kinase A. In data set [5], this compound gave a half-life of 1.5 h.

In data set [1], `FC(F)(F)c1ccc2nc(Nc3ncc(CCNc4ncnc5ccsc45)s3)[nH]c2c1` displayed a solubility of 100 µM (≈ 46.1 µg/mL). Moreover, the IC50 worked out at 620 nM against Aurora kinase B and 490 nM at Aurora kinase A. In the data set on HCT-116 [6], this compound had an EC50 of 1900 nM.

In turn, `c1cc(CCNc2ncnc3ccsc23)cc(Nc2nc3ccccc3[nH]2)c1` gave an IC50 on Aurora kinase B of 1400 nM.

For `Cc1nc(Nc2ccc(CCNc3ncnc4ccsc34)cc2)[nH]c1C`, the solubility in data set [1] was > 1000 µM. Besides, the IC50 at Aurora kinase B came to 5600 nM.

Regarding `CS(=O)(=O)O.O=C(Nc1cccc(Cl)c1)Nc1ncc(CCNc2ncnc3ccsc23)s1` [SNS-314 MESYLATE], the solubility in data set [1] was found to be 50 µM. In the data set on HCT-116 [2], the 50% effective concentration (EC50) is < 16 nM. Moreover, the clearance in data set [4] came out at 48 mL/min/kg. In data set [5], this compound had a half-life of 1.4 h.

On to `Cn1c(Nc2ccc(CCNc3ncnc4ccsc34)cc2)nc2ccccc21`, for which, in data set [1], the solubility was > 1000 µM. In addition, the half-inhibitory concentration (IC50) against Aurora kinase B turned out to be 280 nM.

Turning to `FC(F)(F)c1ccc2[nH]c(Nc3ccc(CCNc4ncnc5ccsc45)cn3)nc2c1`, in data set [1], the solubility is > 1000 µM. The compound also yielded a half-inhibitory concentration (IC50) against Aurora kinase B of 600 nM.

For `FC(F)(F)c1cccc(Nc2nc3ccc(CCNc4ncnc5ccsc45)cc3[nH]2)c1`, the IC50 against Aurora kinase B turned out to be 1400 nM.

Consider `O=C(Nc1ccccc1)Nc1ncc(CCNc2ncnc3ccsc23)s1`, for which, in data set [1], the solubility came to 100 µM (≈ 39.7 µg/mL). In addition, in the data set with HCT-116 [2], the half-maximal effective concentration (EC50) amounted to 16 nM.

`Clc1ccc2[nH]c(Nc3ccc(CCNc4ncnc5ccsc45)cc3)nc2c1`: the solubility in data set [1] is > 1000 µM. In addition, the half-maximal effective concentration (EC50) in the data set with HCT-116 [2] amounted to 16 nM; with HCT-116 [6], 9 nM. Moreover, the result in the data set on HCT-116 [3] was Active. Also, the IC50 against Aurora kinase B turned out to be 8 nM; against Aurora kinase A, 28 nM. In data set [4], this compound registered a clearance of 39 mL/min/kg. Further, the half-life in data set [5] is 0.45 h.

Take `FC(F)(F)c1ccc2nc(Nc3ccc(CCNc4ncnc5ccsc45)nc3)[nH]c2c1`: in data set [1], the solubility worked out at 400 µM (≈ 182 µg/mL). Further, the figures for the EC50 in the data set with HCT-116 [2] and in the data set with HCT-116 [6] were 63 nM and 161 nM, respectively. Moreover, the IC50 against Aurora kinase B turned out to be 63 nM.
